What was measured:
[1] = biological target: T1, NADH-ubiquinone oxidoreductase chain 1 (Bos taurus, UniProt P03887); assay: Inhibition of Bos taurus (bovine) mitochondrial complex 1 assessed as reduction in enzyme activity by NADH-DU oxidoreductase assay
Outline: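 Bovine heart submitochondrial particles (SMP) at 30 µg protein/ml. 50 µM decyl ubiquinone is the acceptor. SMP are preincubated with the HU for 5 min, then 50 µM NADH is added. NADH oxidation is read at 340 nm, 30 °C. IC50 from two independent experiments.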

[2] = biological target: T1, NADH-ubiquinone oxidoreductase chain 1; assay: Inhibition of Bos taurus (bovine) mitochondrial complex 1 assessed as reduction in enzyme activity by NADH-DB oxidoreductase assay

T1 sequence (P03887 whole entry): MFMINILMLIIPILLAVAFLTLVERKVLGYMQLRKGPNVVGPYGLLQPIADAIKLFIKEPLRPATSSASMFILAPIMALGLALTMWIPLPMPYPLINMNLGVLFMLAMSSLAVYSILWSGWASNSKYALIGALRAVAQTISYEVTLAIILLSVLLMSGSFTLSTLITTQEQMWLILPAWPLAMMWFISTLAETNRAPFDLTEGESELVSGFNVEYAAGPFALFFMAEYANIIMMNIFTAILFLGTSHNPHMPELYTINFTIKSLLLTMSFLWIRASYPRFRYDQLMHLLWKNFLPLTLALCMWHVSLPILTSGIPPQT

SMILES | IC50 [1] [nM] | IC50 [2] [nM]
COC1=C(OC)C(=O)C(CN(C)C(=O)c2ccc(Oc3ccc(C(C)(C)C)cc3)cc2)=C(C)C1=O | 88 | 77
CCN(CC1=C(C)C(=O)C(OC)=C(OC)C1=O)C(=O)c1ccc(Oc2ccc(C(C)(C)C)cc2)cc1 | 630 | 370
COC1=C(OC)C(=O)C(CNC(=O)c2ccc(Oc3ccc(C(C)(C)C)cc3)cc2)=C(C)C1=O | 530 | 340
COC1=C(OC)C(=O)C(CC(=O)N(C)c2ccc(Oc3ccc(C(C)(C)C)cc3)cc2)=C(C)C1=O | 2000 | 1800
CCCCc1ccc(Oc2ccc(C(=O)N(C)CC3=C(C)C(=O)C(OC)=C(OC)C3=O)cc2)cc1 | 840 | 970
COC1=C(OC)C(=O)C(CCN(C)C(=O)c2ccc(Oc3ccc(C(C)(C)C)cc3)cc2)=C(C)C1=O | 760 | 470
COC1=C(OC)C(=O)C(CCCCCCN(C)C(=O)c2ccc(Oc3ccc(C(C)(C)C)cc3)cc2)=C(C)C1=O | 610 | 1100
CCCCCCCCCCC(=O)N(C)CC1=C(C)C(=O)C(OC)=C(OC)C1=O | 6200 | 11800
CN(C)C(=O)c1ccc(Oc2ccc(C(C)(C)C)cc2)cc1 | – | 650
C/C=C(\C)[C@H](O)[C@H](C)/C=C(C)/C=C/C/C(C)=C/Cc1nc(OC)c(OC)c(O)c1C [PIERICIDIN A] | – | 3
